According to ChEMBL document CHEMBL1158347, “Substituted quinazolines, part 3. Synthesis, in vitro antitumor activity and molecular modeling study of certain 2-thieno-4(3H)-quinazolinone analogs” (2009):

Tested on: not listed separately
Assay: Growth inhibition of human renal cancer cells after 48 hrs
Format: functional
Conditions: Cancer cell lines
Method in brief: (§1)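 NCI in vitro disease-oriented human tumor cell line screen. Compounds passing a one-dose primary assay (MCF-7, NCI-H460, SF-268; pass = growth of any line reduced to 32% or less) were tested on the 60-line panel over a 5-log dose range. Compounds were dissolved in DMSO, with under 1% DMSO in final dilutions, and tested in duplicate at 6×10^4 cells/ml. Cells were incubated at 37 °C in 5% CO2 for 48 h, then diluted 10-fold in saline and counted with a Coulter counter, with counts corrected for dilution. Controls held PBS/DMSO at identical dilutions. GI50 was reported per line and as subpanel/full-panel mean-graph midpoint.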

Question: With `CCSc1nc(-c2cccs2)nc2ccc(I)cc12` as the compound, how does the GI50 read?
Answer: > 100 µM

Question: What about the TGI of the same compound?
Answer: > 100 µM

Question: Which GI50 does the source give for `NNC(=O)COc1nc(-c2cccs2)nc2ccc(I)cc12` here?
Answer: 23.1 µM

Question: What about the TGI of the same compound?
Answer: 71.1 µM

Tested on: T47D
Assay: Growth inhibition of human T47D cells after 48 hrs
Format: functional
Conditions: not given
Method in brief: as §1

Question: What does the source list for `NNC(=O)COc1nc(-c2cccs2)nc2ccc(I)cc12`?
Answer: GI50: 2 µM; LC50: > 100 µM; TGI: 22 µM

Tested on: MCF7
Assay: Growth inhibition of human MCF7 cells after 48 hrs
Format: functional
Conditions: MCF7, 48 h
Method in brief: as §1

Question: With `NNC(=O)COc1nc(-c2cccs2)nc2ccc(I)cc12` as the compound, how does the GI50 read?
Answer: 16 µM

Question: And the TGI?
Answer: 89 µM

Same assay, conditions: MCF7, 48 h, read-out: LC50 (the source's name)

Question: With `NNC(=O)COc1nc(-c2cccs2)nc2ccc(I)cc12` as the compound, how does the CC50 read?
Answer: > 100 µM

Tested on: not listed separately
Assay: Growth inhibition of human ovarian cancer cells after 48 hrs
Format: functional
Conditions: Cancer cell lines
Method in brief: as §1

Question: Which GI50 does the source give for `CCSc1nc(-c2cccs2)nc2ccc(I)cc12` here?
Answer: 85.2 µM

Question: And the TGI?
Answer: > 100 µM

Question: Which results are given for `NNC(=O)COc1nc(-c2cccs2)nc2ccc(I)cc12`?
Answer: GI50: 22.3 µM; TGI: 72.5 µM

Tested on: UACC-257
Assay: Growth inhibition of human UACC257 cells after 48 hrs
Format: functional
Conditions: UACC-257, 48 h
Method in brief: as §1

Question: For `NNC(=O)COc1nc(-c2cccs2)nc2ccc(I)cc12`, which GI50 is on record?
Answer: < 0.01 µM

Question: And the LC50?
Answer: > 100 µM

Question: And the TGI?
Answer: > 100 µM

Tested on: RPMI-8226
Assay: Growth inhibition of human RPMI8226 cells after 48 hrs
Format: functional
Conditions: RPMI-8226, 48 h
Method in brief: as §1

Question: Which GI50 does the source give for `NNC(=O)COc1nc(-c2cccs2)nc2ccc(I)cc12` here?
Answer: 16 µM

Question: What about the TGI of the same compound?
Answer: 39 µM

Same assay, conditions: RPMI-8226, 48 h, read-out: LC50 (the source's name)

Question: For `NNC(=O)COc1nc(-c2cccs2)nc2ccc(I)cc12`, which CC50 is on record?
Answer: 97 µM

Tested on: not listed separately
Assay: Growth inhibition of human melanoma cells after 48 hrs
Format: functional
Conditions: Melanoma cell
Method in brief: as §1

Question: With `CCSc1nc(-c2cccs2)nc2ccc(I)cc12` as the compound, how does the GI50 read?
Answer: > 100 µM

Question: What about the TGI of the same compound?
Answer: > 100 µM

Question: For `NNC(=O)COc1nc(-c2cccs2)nc2ccc(I)cc12`, which GI50 is on record?
Answer: 19.4 µM

Question: And the TGI?
Answer: 51.1 µM

Tested on: HL-60(TB)
Assay: Growth inhibition of human HL-60(TB) cells after 48 hrs
Format: functional
Conditions: HL-60, 48 h
Method in brief: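 NCI 60-cell-line screen over a 5-log dose range. Compounds were dissolved in DMSO, final DMSO under 1%. Duplicate wells were seeded at 6×10^4 cells/ml, with PBS/DMSO vehicle controls at identical dilutions. Cells were incubated 48 h at 37 °C in humidified 5% CO2, diluted 10-fold in saline, and counted by Coulter counter with dilution correction. GI50 read-out.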

Question: With `NNC(=O)COc1nc(-c2cccs2)nc2ccc(I)cc12` as the compound, how does the GI50 read?
Answer: 38 µM

Question: And the TGI?
Answer: > 100 µM

Same assay, conditions: HL-60, 48 h, read-out: LC50 (the source's name)

Question: With `NNC(=O)COc1nc(-c2cccs2)nc2ccc(I)cc12` as the compound, how does the CC50 read?
Answer: > 100 µM

Tested on: not listed separately
Assay: Growth inhibition of human prostate cancer cells after 48 hrs
Format: functional
Conditions: Cancer cell lines
Method in brief: as §1

Question: Which GI50 does the source give for `CCSc1nc(-c2cccs2)nc2ccc(I)cc12` here?
Answer: > 100 µM

Question: And the TGI?
Answer: > 100 µM

Question: What does the source list for `NNC(=O)COc1nc(-c2cccs2)nc2ccc(I)cc12`?
Answer: GI50: 23.5 µM; TGI: 75.3 µM

Tested on: not listed separately
Assay: Growth inhibition of human Colon cancer cells after 48 hrs
Format: functional
Conditions: Cancer cell lines
Method in brief: as §1

Question: With `CCSc1nc(-c2cccs2)nc2ccc(I)cc12` as the compound, how does the GI50 read?
Answer: 94.6 µM

Question: What about the TGI of the same compound?
Answer: > 100 µM

Question: Which results are given for `NNC(=O)COc1nc(-c2cccs2)nc2ccc(I)cc12`?
Answer: GI50: 24.3 µM; TGI: 66.9 µM

Tested on: not listed separately
Assay: Growth inhibition of human CNS cancer cells after 48 hrs
Format: functional
Conditions: Cancer cell lines
Method in brief: as §1

Question: With `CCSc1nc(-c2cccs2)nc2ccc(I)cc12` as the compound, how does the GI50 read?
Answer: > 100 µM

Question: And the TGI?
Answer: > 100 µM

Question: Which GI50 does the source give for `NNC(=O)COc1nc(-c2cccs2)nc2ccc(I)cc12` here?
Answer: 20.7 µM

Question: What about the TGI of the same compound?
Answer: 62.1 µM

Tested on: NSCLC
Assay: Growth inhibition of human NSCLC cells after 48 hrs
Format: functional
Conditions: not given
Method in brief: as §1

Question: What does the source list for `CCSc1nc(-c2cccs2)nc2ccc(I)cc12`?
Answer: GI50: 84.2 µM; TGI: > 100 µM

Question: Which GI50 does the source give for `NNC(=O)COc1nc(-c2cccs2)nc2ccc(I)cc12` here?
Answer: 19.4 µM

Question: And the TGI?
Answer: 59.6 µM

Tested on: K562
Assay: Growth inhibition of human K562 cells after 48 hrs
Format: functional
Conditions: K562, 48 h
Method in brief: as §1

Question: With `NNC(=O)COc1nc(-c2cccs2)nc2ccc(I)cc12` as the compound, how does the GI50 read?
Answer: 37 µM

Question: And the LC50 (concentration killing 50% of cells)?
Answer: > 100 µM

Question: What about the TGI of the same compound?
Answer: > 100 µM

Tested on: CCRF-CEM
Assay: Growth inhibition of human CCRF-CEM cells after 48 hrs
Format: functional
Conditions: not given
Method in brief: as §1

Question: Which results are given for `NNC(=O)COc1nc(-c2cccs2)nc2ccc(I)cc12`?
Answer: GI50: 20 µM; TGI: 88 µM

Same assay, conditions: read-out: LC50 (the source's name)

Question: Which CC50 does the source give for `NNC(=O)COc1nc(-c2cccs2)nc2ccc(I)cc12` here?
Answer: > 100 µM

Tested on: not listed separately
Assay: Growth inhibition of human leukemia cells after 48 hrs
Format: functional
Conditions: Leukemia cell
Method in brief: as §1

Question: Which TGI does the source give for `CCSc1nc(-c2cccs2)nc2ccc(I)cc12` here?
Answer: > 100 µM

Question: Which results are given for `NNC(=O)COc1nc(-c2cccs2)nc2ccc(I)cc12`?
Answer: GI50: 25.4 µM; TGI: 80.5 µM

Tested on: not listed separately
Assay: Growth inhibition of human breast cancer cells after 48 hrs
Format: functional
Conditions: Cancer cell lines
Method in brief: as §1

Question: What does the source list for `CCSc1nc(-c2cccs2)nc2ccc(I)cc12`?
Answer: GI50: 71.4 µM; TGI: > 100 µM

Question: For `NNC(=O)COc1nc(-c2cccs2)nc2ccc(I)cc12`, which GI50 is on record?
Answer: 18.7 µM

Question: And the TGI?
Answer: 64.7 µM

Tested on: SK-MEL-2
Assay: Growth inhibition of human SK-MEL-2 cells after 48 hrs
Format: functional
Conditions: SK-MEL-2, 48 h
Method in brief: as §1

Question: Which GI50 does the source give for `NNC(=O)COc1nc(-c2cccs2)nc2ccc(I)cc12` here?
Answer: 25 µM

Question: And the LC50?
Answer: > 100 µM

Question: And the TGI?
Answer: 71 µM
